Experimental findings from publication PMC2896288 (Journal of molecular biology, 2010) are described below.

The target of test [1] is human Mcl-1 (residues 172-327) (Homo sapiens, UniProt Q07820). The test can be described thus: Fluorescence polarization competition binding assay, Mcl-1. The note with it: FP competition binding assay. Summed up:
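c-myc-tagged human Mcl-1 (172-327) from E. coli BL21(DE3), TEV-cleaved from MBP, at 50 nM. Serially diluted unlabelled 23-residue peptides are premixed with Mcl-1 first. FITC-Bim-BH3 (10 nM) is then added and mixed overnight at 37 °C, returned to room temperature and anisotropy read. Buffer: phosphate, pH 7.8. Ki from complete competitive binding model fitting five parameters, Bim Kd fixed 1 nM; unlabelled Bim-BH3 reference; ≥2 experiments, SD.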
On the technique in general: Polarisation of emitted light reports the rotation of a fluorescent probe.

The target in test [2] is human Bcl-xL (residues 1-209) (Homo sapiens, UniProt Q07817). The test can be described thus: Fluorescence polarization competition binding assay, Bcl-xL. The settings on record: FP competition binding assay.
Chain of human Bcl-xL (residues 1-209) (Q07817 1-209): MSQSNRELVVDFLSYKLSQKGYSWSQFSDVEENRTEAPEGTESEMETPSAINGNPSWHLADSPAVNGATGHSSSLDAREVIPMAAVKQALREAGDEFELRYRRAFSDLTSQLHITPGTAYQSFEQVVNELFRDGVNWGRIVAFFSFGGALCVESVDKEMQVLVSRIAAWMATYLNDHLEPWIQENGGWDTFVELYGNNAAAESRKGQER
Test [3] concerns the target human Mcl-1 (residues 172-327), c-myc tagged (human) (UniProt Q07820). The test can be described thus: fluorescence polarisation.
Test [4] addresses human Bcl-xL (residues 1-209), c-myc tagged (human) (UniProt Q07817). As to the kind of experiment: fluorescence polarisation.
In a further test the target is Mcl-1 (Homo sapiens, UniProt Q07820). As to the kind of experiment: Yeast surface display binding, soluble Mcl-1. The settings on record: yeast cells displaying the peptide titrated with soluble Mcl-1. Summed up: (§1)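 EBY100 yeast displaying the BH3 peptide as Aga2p fusion with C-terminal FLAG tag, incubated with c-myc-tagged pro-survival protein. Expression is read by anti-FLAG/FITC and binding by anti-c-myc/PE. Cells are gated by forward scatter on a FACScan flow cytometer, typically 10,000 events analysed.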
Chain of Mcl-1 (Q07820 172-327): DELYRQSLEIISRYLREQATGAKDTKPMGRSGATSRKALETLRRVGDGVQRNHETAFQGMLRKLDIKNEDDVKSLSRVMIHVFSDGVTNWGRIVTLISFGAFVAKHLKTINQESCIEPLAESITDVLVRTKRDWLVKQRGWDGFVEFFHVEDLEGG

Another test concerns the target Bcl-xL (Homo sapiens, UniProt Q07817). The test can be described thus: Yeast surface display binding, soluble Bcl-xL. The settings on record: yeast cells displaying the peptide titrated with soluble Bcl-xL. An outline of the steps:
as §1

For test [5], the target named is T1, human Bcl-w (residues 1-164), c-myc tagged (human), Q92843.
T1 chain: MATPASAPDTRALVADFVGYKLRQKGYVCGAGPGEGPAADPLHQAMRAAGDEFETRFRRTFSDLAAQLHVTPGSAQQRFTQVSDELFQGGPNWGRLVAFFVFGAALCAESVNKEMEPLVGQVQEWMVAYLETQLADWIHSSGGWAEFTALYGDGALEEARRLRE
The test can be described thus: SEC. The note with it: remark: other sources report otherwise.

A word on the Ki: it is the dissociation constant of the complex between target and ligand, obtained from inhibition or displacement. Higher therefore signals lower affinity.

Chain of human Mcl-1 (residues 172-327), c-myc tagged (human) (Q07820 172-327): as the sequence (Q07820 172-327) above
Chain of human Mcl-1 (residues 172-327) (Q07820 172-327): as the sequence (Q07820 172-327) above
Chain of human Bcl-xL (residues 1-209), c-myc tagged (human) (Q07817 1-209): as the sequence (Q07817 1-209) above
Chain of Bcl-xL (Q07817 1-209): as above

`CC[C@H](C)[C@H](NC(=O)[C@H](CCCNC(=N)N)NC(=O)[C@H](CCCNC(=N)N)NC(=O)[C@H](CC(C)C)NC(=O)[C@H](CCC(=O)O)NC(=O)[C@H](CCC(N)=O)NC(=O)[C@H](C)NC(=O)[C@@H](NC(=O)[C@H](Cc1c[nH]c2ccccc12)NC(=O)[C@@H](NC(=O)[C@H](CCC(=O)O)NC(=O)[C@@H]1CCCN1C(=O)[C@H](CCCNC(=N)N)NC(C)=O)[C@@H](C)CC)[C@@H](C)CC)C(=O)NCC(=O)N[C@@H](CC(=O)O)C(=O)N[C@@H](CCC(=O)O)C(=O)N[C@H](C(=O)N[C@@H](CC(N)=O)C(=O)N[C@@H](C)C(=O)N[C@@H](Cc1ccc(O)cc1)C(=O)N[C@@H](Cc1ccc(O)cc1)C(=O)N[C@@H](C)C(=O)N[C@@H](CCCNC(=N)N)C(N)=O)C(C)C` [Phe4aVal mutation in Bim-BH3]: the “increase of affinity for Mcl-1 relative to Bim-BH3” value in test [1] was “more than 10 fold”. Besides, the “reduction of affinity for Bcl-xL relative to Bim-BH3” value in test [2] was about 30 fold.
On to “Bim-BH3 with a Phe4aVal mutation (synthetic peptide)”, for which the figures for the Ki in test [3] and in test [4] were under 0.1 nM and 30 nM, respectively.
For the molecule “Bim-BH3: peptide derived from the BH3 region of human Bim; N-acetylated, C-amidated 23-mer in solution assays”, the “dissociation constant, yeast-displayed peptide, Mcl-1” value in the test with Mcl-1 is on record as “low nanomolar range”. Further, the “dissociation constant, yeast-displayed peptide, Bcl-xL” value in the test with Bcl-xL is recorded as “low nanomolar range”.
“unlabeled Bim-BH3 peptide (23-residue synthetic peptide)” showed an inhibitory constant (Ki) in test [3] of 2 nM.

B1: human Bcl-w (residues 1-164), c-myc tagged, Q92843 1-164 (domain or fragment)
chain: T1 chain
With B1, in test [5], the oligomeric fraction came to 58%.
